In ChEMBL document CHEMBL1125245, “Quinolone antibacterials: preparation and activity of bridged bicyclic analogues of the C7-piperazine” (J Med Chem, 1991):

Tests used:
Escherichia coli [1] = assay: In vivo protection against gram-negative Escherichia coli vogel in mouse after subcutaneous administration; settings: sc, read-out: PD50
Escherichia coli [2] = assay: In vivo protection against gram-negative Escherichia coli vogel in mouse after oral administration.; settings: read-out: PD50
[3] = Compound evaluated in vitro against five gram-negative bacterial strains and geometric means of the minimum inhibitory concentrations (MIC) reported.; assay type: functional; parameters: unit not given here
Procedure, shortened: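 Geometric mean MIC across five Gram-negative strains (E. coli H560, E. coli Vogel, Enterobacter cloacae MA 2646, Klebsiella pneumoniae MGH-2, Proteus rettgeri M1771). Mean taken as antilog of the averaged log MIC values.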

[4] = Compound evaluated in vitro against five gram-positive bacterial strains and geometric means of the minimum inhibitory concentrations (MIC) reported.; assay type: functional; parameters: unit not given here
Procedure, shortened: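 Geometric mean MIC across five Gram-positive strains, taken as antilog of the averaged log MIC values.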

DNA gyrase = DNA gyrase (Escherichia coli, UniProt P0AES4+P0AES6); assay: Compound evaluated in vitro for the ability to inhibit gyrase.; assay type: protein-complex assay; settings: read-out: I50 (converted)
Procedure, shortened: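 DNA gyrase isolated from Escherichia coli H560 cells; inhibition given as I50.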

Streptococcus pneumoniae [5] = assay: In vivo protection against gram-positive Streptococcus pneumonia (SV-1) in mouse after subcutaneous administration; assay type: functional; settings: sc, read-out: PD50
Streptococcus pneumoniae [6] = assay: In vivo protection against gram-positive Streptococcus pneumonia (SV-1) in mouse after oral administration.; assay type: functional; settings: read-out: PD50

Compound	ED50 (Escherichia coli [1]) [mg/kg]	ED50 (Escherichia coli [2]) [mg/kg]	MIC [3]	MIC [4]	IC50 (DNA gyrase) [µM]	ED50 (Streptococcus pneumoniae [5]) [mg/kg]	ED50 (Streptococcus pneumoniae [6]) [mg/kg]
Cl.O=C(O)c1cn(C2CC2)c2nc(N3C[C@@H]4CC3CN4)c(F)cc2c1=O	1.6	2.2	0.03	0.26			
O=C(O)c1cn(C2CC2)c2nc(N3CCN4CCC3C4)c(F)cc2c1=O (stereo not given)	0.3	0.5	0.11	0.46	38.5	20	32
Br.O=C(O)c1cn(C2CC2)c2cc(N3C[C@@H]4CC3CN4)c(F)cc2c1=O	0.2	1.9	0.04	0.3	4.48	12.5	> 100
Cl.N[C@@H]1C[C@H]2CC[C@@H](C1)N2c1c(F)cc2c(=O)c(C(=O)O)cn(C3CC3)c2c1F	4	21	0.26	0.11	8.92		
O=C(O)c1cn(C2CC2)c2c(F)c(N3C[C@H]4CC3CN4)c(F)cc2c1=O	0.4	1.7	0.07	0.53	7.75	18.5	> 100
O=C(O)c1cn(C2CC2)c2c(F)c(N3CCNCC3)c(F)cc2c1=O	0.3	0.5	0.04	0.4		29	59
CCN[C@H]1C[C@H]2CC[C@@H](C1)N2c1c(F)cc2c(=O)c(C(=O)O)cn(C3CC3)c2c1F	6.5	> 12.5	0.6	0.46	15.1		
CCN[C@@H]1C[C@H]2CC[C@@H](C1)N2c1cc2c(cc1F)c(=O)c(C(=O)O)cn2C1CC1	2.3	5.7	0.8	0.26	15.8	23	35
Nc1c(F)c(N2CC3CCC2CN3)c(F)c2c1c(=O)c(C(=O)O)cn2C1CC1 (stereo not given)	0.7	3.6	0.06	0.06	14.1		
Cl.N[C@H]1C[C@H]2CC[C@@H](C1)N2c1nc2c(cc1F)c(=O)c(C(=O)O)cn2C1CC1	6	71	0.79	0.4	18.3		
Nc1c(F)c(N2C[C@H]3CC2CN3)c(F)c2c1c(=O)c(C(=O)O)cn2C1CC1	1	5	0.04	0.09	36.7	13	> 100
CN1CC2CCC1CN2c1nc2c(cc1F)c(=O)c(C(=O)O)cn2C1CC1 (stereo not given)	1.1	1.4	0.1	0.26	14.8		
Br.Nc1c(F)c(N2C[C@@H]3CC2CN3)c(F)c2c1c(=O)c(C(=O)O)cn2C1CC1	1.1	6.1	0.07	0.25			
NC1CCN(c2c(F)cc3c(=O)c(C(=O)O)cn(C4CC4)c3c2F)CC1	1.4	4.7	0.2	0.08	< 1.38		
Nc1c(F)c(N2CCNCC2)c(F)c2c1c(=O)c(C(=O)O)cn2C1CC1	0.2	0.8	0.02	0.05		23	31
Nc1c(F)c(N2CCN3CCC2C3)c(F)c2c1c(=O)c(C(=O)O)cn2C1CC1 (stereo not given)	0.2	0.6	0.03	0.08	14.1		
O=C(O)c1cn(C2CC2)c2cc(N3C[C@H]4CC3CN4)c(F)cc2c1=O	0.6	5.5	0.1	0.79	8.15	51	> 100
N[C@H]1C[C@H]2CC[C@@H](C1)N2c1cc2c(cc1F)c(=O)c(C(=O)O)cn2C1CC1	2	9.5	0.15	0.23	8.08		
O=C(O)c1cn(C2CC2)c2c(F)c(N3CCN4CCC3C4)c(F)cc2c1=O (stereo not given)	0.2	0.5	0.04	0.15	7.73	11	32
O=C(O)c1cn(C2CC2)c2c(F)c(N3CC4CCC3CN4)c(F)cc2c1=O (stereo not given)	1.3	2.9	0.09	0.3	16.8		

Compound	ED50 (Escherichia coli [1]) [mg/kg]	ED50 (Escherichia coli [2]) [mg/kg]	MIC [3]	MIC [4]	IC50 (DNA gyrase) [µM]	ED50 (Streptococcus pneumoniae [5]) [mg/kg]	ED50 (Streptococcus pneumoniae [6]) [mg/kg]
CCN[C@H]1C[C@H]2CC[C@@H](C1)N2c1cc2c(cc1F)c(=O)c(C(=O)O)cn2C1CC1.F			2.76	1.81	41.7		
O=C(O)c1cn(C2CC2)c2nc(N3CCNCC3)c(F)cc2c1=O	0.4	0.7	0.06	1.21	150		
CCN[C@H]1C[C@H]2CC[C@@H](C1)N2c1nc2c(cc1F)c(=O)c(C(=O)O)cn2C1CC1	2.8	2.8	0.46	0.26	15.7	16	23
Cl.N[C@@H]1C[C@H]2CC[C@@H](C1)N2c1nc2c(cc1F)c(=O)c(C(=O)O)cn2C1CC1	1.1	2.1	0.25	0.46	42.8	21	29
Cl.O=C(O)c1cn(C2CC2)c2nc(N3CC4CCCC3CN4)c(F)cc2c1=O (stereo not given)	0.8	2.3	0.08	0.09	7.34	18	25
O=C(O)c1cn(C2CC2)c2cc(N3CC4CCCC3CN4)c(F)cc2c1=O (stereo not given)	1.6	5.7	0.08	0.06	4.85	6.6	> 100
NC1CCN(c2cc3c(cc2F)c(=O)c(C(=O)O)cn3C2CC2)CC1	1.4	15	0.17	0.17	2.32		
O=C(O)c1cn(C2CC2)c2c(F)c(N3CC4CCCC3CN4)c(F)cc2c1=O (stereo not given)	1.1	2.9	0.15	0.15	7.45	11.9	48.5
NC1CCN(c2nc3c(cc2F)c(=O)c(C(=O)O)cn3C2CC2)CC1	0.8	4.6	0.11	0.23	8.66		
CCN[C@@H]1C[C@H]2CC[C@@H](C1)N2c1nc2c(cc1F)c(=O)c(C(=O)O)cn2C1CC1	9.1	21	0.6	0.53	15.7		
CN1CC2C[C@@H]1CN2c1c(F)cc2c(=O)c(C(=O)O)cn(C3CC3)c2c1F.Cl	0.5	0.9	0.09	0.17	7.28	14	13
Nc1c(F)c(N2CC3CCCC2CN3)c(F)c2c1c(=O)c(C(=O)O)cn2C1CC1 (stereo not given)	0.7	4.8	0.04	0.03	2.23	6.3	35
O=C(O)c1cn(C2CC2)c2nc(N3C[C@H]4CC3CN4)c(F)cc2c1=O	37	53	0.08	0.46	18.3		
O=C(O)c1cn(C2CC2)c2cc(N3CCN4CCC3C4)c(F)cc2c1=O (stereo not given)	0.3	1	0.03	0.09	8.39	11	35
CCN[C@@H]1C[C@H]2CC[C@@H](C1)N2c1c(F)cc2c(=O)c(C(=O)O)cn(C3CC3)c2c1F	3	5.8	0.61	0.17	9.1		
CN1CC2C[C@@H]1CN2c1nc2c(cc1F)c(=O)c(C(=O)O)cn2C1CC1.Cl	0.3	0.5	0.08	0.35	9.62	25	23
CN1CC2CCC1CN2c1c(F)cc2c(=O)c(C(=O)O)cn(C3CC3)c2c1F (stereo not given)	< 1.6	< 1.6	0.13	0.15	16.2		
N[C@H]1C[C@H]2CC[C@@H](C1)N2c1c(F)cc2c(=O)c(C(=O)O)cn(C3CC3)c2c1F	0.75	1.8	0.05	0.03	9.76	3.1	8.5
O=C(O)c1cn(C2CC2)c2nc(N3CC4CCC3CN4)c(F)cc2c1=O (stereo not given)	0.7	1.7	0.13	0.11	17.6	15.1	> 100
O=C(O)c1cn(C2CC2)c2cc(N3CCNCC3)c(F)cc2c1=O [CIPROFLOXACIN]	0.3	1.2	0.06	0.91		29	> 100
